The source of these data is ChEMBL document CHEMBL5712884, “S-Adenosyl-L-methionine-competitive inhibitors of the histone methyltransferase EZH2 induce autophagy and enhance drug sensitivity in cancer cells” (Anticancer Drugs, 2015).

Data set [1] concerns MDA-MB-231. The experiment in a line: Induction of autophagy in human MDA-MB-231 cells assessed as induction of LC3-II accumulation at 10 umol/L for 48 hrs by Western blot analysis. Particulars: dose 10.0 µmol/L.
Data set [2] deals with A549. Kind of data set: Cytotoxicity against human A549 cells assessed as reduction in cell viability at 10 umol/L measured after 72 hrs in presence of class III PI3K inhibitor 3-methyladenine by MTT assay. The format is functional, cell-based. Particulars: dose 10.0 µmol/L. Summed up:
(§1)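 HepG2 and A549 cells pretreated 1 h with 2 mmol/l 3-MA, then exposed to 10 μmol/l compound for 72 h. Viability read by MTT (0.5 mg/ml, 4 h, formazan in DMSO, A550). Means and SDs; Student's t-test against cells without 3-MA.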
A general note: Formazan colour is commonly taken as a measure of viable cells.

Data set [3] has as its system MDA-MB-231. Kind of data set: Induction of autophagy in human MDA-MB-231 cells assessed as downregulation of p62 expression at 10 umol/L measured after 24 hrs in presence of bafilomycin A1 by Western blot analysis. Particulars: dose 10.0 µmol/L. Type of data set: functional, cell-based. For orientation: In western blotting, separated proteins are transferred to a membrane and probed.

The test system of data set [4] is MDA-MB-231. The experiment in a line: Cytotoxicity against human MDA-MB-231 cells assessed as reduction in cell viability measured after 72 hrs in presence of class III PI3K inhibitor 3-methyladenine by MTT assay. The format is functional, cell-based.
Data set [5] deals with MDA-MB-231. Kind of data set: Induction of apoptosis in human MDA-MB-231 cells assessed as induction of cleavage of PARP at 10 to 20 umol/L incubated for 72 hrs by Western blot analysis. Type of data set: functional, cell-based. Particulars: dose 10-20 µmol/L.
In data set [6] the test system is MDA-MB-231. The experiment in a line: […] in human MDA-MB-231 cells assessed as induction of LC3-II accumulation at 10 umol/l measured after 24 hrs in presence of class III PI3K inhibitor 3-methyladenine by Western blot analysis. Particulars: dose 10.0 µmol/L. Type of data set: functional, cell-based.
For data set [7], the target named is Histone-lysine N-methyltransferase EZH2 (Homo sapiens) (UniProt Q15910). The experiment in a line: Inhibition of EZH2 in human A549 cells assessed as reduction in H3K27-me3 level at 10 umol/L incubated for 72 hrs by Western blot analysis. Type of data set: cell-based. The conditions noted are these: dose 10.0 µmol/L.
Sequence of Histone-lysine N-methyltransferase EZH2 (Homo sapiens) (Q15910 whole entry, looked up): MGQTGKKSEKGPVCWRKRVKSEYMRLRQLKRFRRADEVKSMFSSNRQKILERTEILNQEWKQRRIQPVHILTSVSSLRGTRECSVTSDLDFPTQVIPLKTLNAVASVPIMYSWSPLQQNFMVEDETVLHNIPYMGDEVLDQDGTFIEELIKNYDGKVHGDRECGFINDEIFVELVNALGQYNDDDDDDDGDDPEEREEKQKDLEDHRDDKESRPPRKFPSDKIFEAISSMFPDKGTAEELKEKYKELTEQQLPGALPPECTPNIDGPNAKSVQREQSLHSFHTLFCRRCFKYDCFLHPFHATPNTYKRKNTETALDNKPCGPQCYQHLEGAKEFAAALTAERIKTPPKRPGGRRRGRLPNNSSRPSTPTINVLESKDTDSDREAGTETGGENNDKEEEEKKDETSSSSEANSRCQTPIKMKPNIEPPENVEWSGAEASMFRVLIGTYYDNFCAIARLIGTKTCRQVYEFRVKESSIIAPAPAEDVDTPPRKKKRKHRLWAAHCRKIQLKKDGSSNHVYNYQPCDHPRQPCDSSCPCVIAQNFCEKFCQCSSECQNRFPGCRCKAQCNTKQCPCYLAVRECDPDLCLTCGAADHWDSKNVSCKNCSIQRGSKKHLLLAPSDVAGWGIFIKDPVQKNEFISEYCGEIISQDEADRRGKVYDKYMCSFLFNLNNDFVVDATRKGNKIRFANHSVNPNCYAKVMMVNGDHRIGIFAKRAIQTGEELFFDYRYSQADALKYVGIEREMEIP
In data set [8] the test system is MDA-MB-231. Kind of data set: Induction of autophagy in human MDA-MB-231 cells assessed as induction of LC3-II accumulation at 10 to 20 umol/L incubated for 24 hrs by Western blot analysis. Type of data set: functional, cell-based. Particulars: dose 10-20 µmol/L.
In data set [9] the test system is HepG2. Kind of data set: Cytotoxicity against human HepG2 cells assessed as effect on cell viability after 72 hrs by MTT analysis. The format is functional, cell-based. Summed up: (§2)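 Cells in DMEM with 10% FBS at 37°C, 5% CO2, plated in 96-well plates and drug-treated for 72 h. MTT 0.5 mg/ml added for 4 h, formazan dissolved in DMSO, absorbance read at 550 nm. Means and SDs; Student's t-test.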

The test system of data set [10] is MDA-MB-231. The experiment in a line: Induction of autophagy in human MDA-MB-231 cells assessed as induction of LC3-II accumulation at 10 to 20 umol/L incubated for 72 hrs by Western blot analysis. The conditions noted are these: dose 10-20 µmol/L. The format is functional, cell-based.
Data set [11] deals with MDA-MB-231. The experiment in a line: Induction of apoptosis in human MDA-MB-231 cells assessed as induction of cleavage of caspase-3 at 10 to 20 umol/L incubated for 72 hrs by Western blot analysis. The format is functional, cell-based. The conditions noted are these: dose 10-20 µmol/L.
In data set [12] the target is Histone-lysine N-methyltransferase EZH2 (Homo sapiens) (UniProt Q15910). The experiment in a line: Inhibition of EZH2 in human HepG2 cells assessed as reduction in H3K27-me3 level at 10 umol/L incubated for 72 hrs by Western blot analysis. Type of data set: cell-based. Particulars: dose 10.0 µmol/L.
Data set [13] concerns MDA-MB-231. Kind of data set: Cytotoxicity against human MDA-MB-231 cells assessed as reduction in cell viability after 72 hr by MTT analysis. Type of data set: functional, cell-based. Summed up:
as §2

In data set [14] the test system is MDA-MB-231. Kind of data set: Induction of autophagy in human MDA-MB-231 cells assessed as change in total LAMP2 expression at 10 umol/L measured after 24 hrs by Western blot analysis. The format is toxicity, cell-based. Particulars: mda-mb-231, 24 h, 10 µM, dose 10 µmol/L.
The test system of data set [15] is HepG2. Kind of data set: Cytotoxicity against human HepG2 cells assessed as effect on cell viability incubated for 72 hrs by MTT analysis. Type of data set: functional, cell-based. Summed up:
as §2

The subject of data set [16] is HepG2. The experiment in a line: […] in human HepG2 cells assessed as induction of LC3-II accumulation at 10 to 20 umol/L measured after 24 hrs in presence of bafilomycin A1 by Western blot analysis. Particulars: dose 10-20 µmol/L. Type of data set: functional, cell-based. The essentials:
(§3)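 A549 and HepG2 cells drug-treated with or without bafilomycin A1. Lysates made in Tris pH 7.5/NP-40 buffer with protease and phosphatase inhibitors, 25–50 μg run on 7–12% SDS-PAGE, probed for LC3B, ECL detection.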

For data set [17], the system named is MDA-MB-231. The experiment in a line: Induction of autophagy in human MDA-MB-231 cells assessed as reduction in expression of p62 at 10 umol/L incubated for 24 hrs by Western blot analysis. Type of data set: functional, cell-based. The conditions noted are these: dose 10.0 µmol/L.
Data set [18] has as its system A549. The experiment in a line: […] in human A549 cells assessed as induction of LC3-II accumulation at 10 to 20 umol/L measured after 24 hrs in presence of bafilomycin A1 by Western blot analysis. Type of data set: functional, cell-based. The conditions noted are these: dose 10-20 µmol/L. Summed up: as §3
Data set [19] deals with HepG2. The experiment in a line: Cytotoxicity against human HepG2 cells assessed as reduction in cell viability at 10 umol/L measured after 72 hrs in presence of class III PI3K inhibitor 3-methyladenine by MTT assay. The conditions noted are these: dose 10.0 µmol/L. Type of data set: functional, cell-based. The essentials:
as §1

Data set [20] concerns MDA-MB-231. Kind of data set: Induction of autophagy in human MDA-MB-231 cells assessed as formation of autophagic vacuoles by measuring increase in Cyto-ID fluorescence intensity at 10 umol/L by measured after 24 hrs by Cyto-ID/Hoechst 33342 fluorescence microscopic analysis. The format is functional, cell-based. Particulars: dose 10.0 µmol/L. Summed up: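 MDA-MB-231 cells washed twice in PBS with 5% FBS, then stained with Cyto-ID detection reagent plus Hoechst 33342 for 30 min at 37°C. Cells washed and autophagic vacuoles imaged by fluorescence microscopy.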

For data set [21], the system named is HepG2. The experiment in a line: Potentiation of sorafenib-induced anticancer activity in human HepG2 cells assessed as increase in cleaved PARP expression at 10 umol/L measured after 72 hrs by Western blot analysis. The conditions noted are these: dose 10.0 µmol/L. The format is functional, cell-based. The essentials: (§4)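 HepG2 cells given 5 μmol/l sorafenib, with or without 10 μmol/l compound, for 72 h. Whole-cell lysates immunoblotted for PARP1, LC3B and β-actin.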

The subject of data set [22] is MDA-MB-231. The experiment in a line: Induction of autophagy in human MDA-MB-231 cells assessed as change in total LAMP2 expression at 10 umol/L measured after 24 hrs in presence of bafilomycin A1 by Western blot analysis. Type of data set: toxicity, cell-based. The conditions noted are these: mda-mb-231, 24 h, 10 µM, dose 10 µmol/L.
The target of data set [23] is Histone-lysine N-methyltransferase EZH2 (Homo sapiens) (UniProt Q15910). Kind of data set: Inhibition of EZH2 in human MDA-MB-231 cells assessed as reduction in H3K27-me3 level at 10 umol/L incubated for 72 hrs by Western blot analysis. The format is cell-based. The conditions noted are these: dose 10.0 µmol/L.
Data set [24] has as its system MDA-MB-231. The experiment in a line: Induction of autophagy in human MDA-MB-231 cells assessed as increase in LC3-II accumulation at 10 umol/L incubated for 24 hrs in presence of bafilomycin A1 by Western blot analysis. Type of data set: functional, cell-based. Particulars: dose 10.0 µmol/L.
Data set [25] deals with A549. Kind of data set: […] in human A549 cells assessed as induction of LC3-II accumulation at 10 to 20 umol/L measured after 24 hrs by Western blot analysis. The conditions noted are these: dose 10-20 µmol/L. The format is functional, cell-based. The essentials: as §3
Data set [26] has as its system MDA-MB-231. The experiment in a line: Induction of apoptosis in human MDA-MB-231 cells assessed as reduction in pro-caspase-3 expression at 10 to 20 umol/L incubated for 72 hrs by Western blot analysis. The format is functional, cell-based. Particulars: dose 10-20 µmol/L.
For data set [27], the system named is HepG2. The experiment in a line: Potentiation of sorafenib-induced anticancer activity in human HepG2 cells at 10 umol/L measured after 72 hrs by MTT assay. Particulars: dose 10.0 µmol/L. The format is functional, cell-based. Summed up:
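HepG2 cells given a range of sorafenib doses, with or without 10 μmol/l compound, for 72 h. Viability by MTT (0.5 mg/ml, 4 h, DMSO, A550). Student's t-test against untreated cells.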

In data set [28] the test system is HepG2. The experiment in a line: Potentiation of sorafenib-induced anticancer activity in human HepG2 cells assessed as increase in LC3-II accumulation at 10 umol/L measured after 72 hrs by Western blot analysis. The format is functional, cell-based. Particulars: dose 10.0 µmol/L. Summed up:
as §4

Data set [29] deals with HepG2. The experiment in a line: […] in human HepG2 cells assessed as induction of LC3-II accumulation at 10 to 20 umol/L measured after 24 hrs by Western blot analysis. Type of data set: functional, cell-based. The conditions noted are these: dose 10-20 µmol/L. Summed up: as §3
Data set [30] concerns MDA-MB-231. Kind of data set: Induction of apoptosis in human MDA-MB-231 cells assessed as cleavage of caspase-3 at 0.75 umol/L incubated for 72 hrs by Western blot analysis. The conditions noted are these: dose 0.75 µmol/L. Type of data set: functional, cell-based.
The subject of data set [31] is MDA-MB-231. The experiment in a line: […] in human MDA-MB-231 cells assessed as induction of LC3-II accumulation at 1 umol/L for 48 hrs by Western blot analysis. Type of data set: functional, cell-based. Particulars: dose 1.0 µmol/L.
The test system of data set [32] is MDA-MB-231. Kind of data set: Induction of apoptosis in human MDA-MB-231 cells assessed as cleavage of PARP at 0.75 umol/L incubated for 72 hrs by Western blot analysis. Particulars: dose 0.75 µmol/L. The format is functional, cell-based.

Calls of active or inactive are those of the source. The calls are words filed in the database; no cut-off is given here.

Turning to `COc1cc([C@@H]2c3cc4c(cc3[C@@H](O[C@@H]3O[C@@H]5CO[C@@H](C)O[C@H]5[C@H](O)[C@H]3O)[C@H]3COC(=O)[C@H]23)OCO4)cc(OC)c1O`, the outcome in the data set on MDA-MB-231 [1] was Active.

With `CCCc1cc(C)[nH]c(=O)c1CNC(=O)c1cc(-c2ccnc(N3CCN(C)CC3)c2)cc2c1cnn2C(C)C`, the outcome with MDA-MB-231 [1], in the data set with MDA-MB-231 [5], in the data set with MDA-MB-231 [8], in the data set with HepG2 [9], in the data set on MDA-MB-231 [10] and in the data set on HepG2 [15] was Active. Besides, the result in the data set on HepG2 [16], in the data set with MDA-MB-231 [17], with A549 [18], in the data set on MDA-MB-231 [20], with HepG2 [21] and in the data set with MDA-MB-231 [24] was Active. Also, the outcome with A549 [25], with MDA-MB-231 [26], in the data set on HepG2 [27], in the data set with HepG2 [28] and in the data set with HepG2 [29] was Active. The outcome in the data set on A549 [2], in the data set with MDA-MB-231 [3], in the data set on MDA-MB-231 [4], with MDA-MB-231 [6], in the data set with MDA-MB-231 [11] and in the data set on HepG2 [19] was inactive. In addition, the inhibition result in data set [7], in [12] and in data set [23] was “Active” in each case. The values for the Activity entry in the data set with MDA-MB-231 [13], in the data set on MDA-MB-231 [14] and in the data set on MDA-MB-231 [22] were “Dose-Dependent Effect”, “Non-Toxic” and “Non-Toxic”, respectively.

Turning to `COc1cccc2c1C(=O)c1c(O)c3c(c(O)c1C2=O)C[C@@](O)(C(=O)CO)C[C@@H]3O[C@H]1C[C@H](N)[C@H](O)[C@H](C)O1`, the outcome in the data set with MDA-MB-231 [30], in the data set with MDA-MB-231 [31] and with MDA-MB-231 [32] was Active.
